# Bioassay records as filed in PubChem.
# The list is not random: actives were taken first. Their share in the collection is about 0.98%.
# ERAP1 HTS inh = inhibitors of human ERAP1 aminopeptidase. recombinant ERAP1, Leu-AMC fluorescence, 60 min. inhibition, % at 10.7 µM. hit rate 0.15% among 340,000. AID 652197;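 active = mean replicate inhibition of at least 30%, or all replicates individually reaching that 30% level; inactive = mean below 30% and not every replicate reaching it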;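 note: 0% = neutral control wells and 100% = L-leucinethiol positive control wells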
# S100A4 inh HTS = S100A4-myosin IIA interaction inhibition; AID 652163; hit rate 0.14% among 360,000; inhibition, % at 10.7 µM; S100A4/TAMRA-MyoIIA peptide fluorescence polarization; P26447;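 active = mean inhibition of at least 70% across replicates, with every replicate also reaching that level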
# Target sequence (P26447 whole entry, looked up): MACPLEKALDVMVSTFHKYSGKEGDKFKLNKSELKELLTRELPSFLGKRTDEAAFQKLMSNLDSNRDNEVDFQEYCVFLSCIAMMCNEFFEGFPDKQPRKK
#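 incubation = readout 5 min after mixing, signal stable up to 60 min | system = S100A4 monomer protein | buffer or medium = HEPES pH 7.2 with CaCl2, KCl, NaCl, DTT, Triton | benchmarks = neutral control DMSO, positive control TFP | also added = fluorescent myosin IIA peptide, 5 nM | compound dosing = one concentration per compound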
# Rtt109 HAT inh = inhibitors of Candida albicans Rtt109/Vps75 histone acetyltransferase; inhibition, % at 34.9 µM; AID 540336; purified Rtt109/Vps75, ThioGlo CoA-SH fluorescence, 4 h; hit rate 0.16% among 330,000;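 active = inhibition of at least 50% in every replicate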
# Target sequence (Q5AAJ8 whole entry, looked up): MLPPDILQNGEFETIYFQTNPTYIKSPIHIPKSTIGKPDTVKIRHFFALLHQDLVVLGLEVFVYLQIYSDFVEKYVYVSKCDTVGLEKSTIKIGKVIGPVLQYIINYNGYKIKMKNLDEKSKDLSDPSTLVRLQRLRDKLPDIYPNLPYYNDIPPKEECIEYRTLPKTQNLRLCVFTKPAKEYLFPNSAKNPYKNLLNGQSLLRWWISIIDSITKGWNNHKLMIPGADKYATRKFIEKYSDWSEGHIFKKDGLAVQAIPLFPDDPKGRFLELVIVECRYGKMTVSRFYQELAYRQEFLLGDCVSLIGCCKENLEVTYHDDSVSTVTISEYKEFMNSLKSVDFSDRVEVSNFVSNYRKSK
# PGC1a acetyl inh = PGC1a acetylation modulation, inhibitor mode; U2OS PGC1a acetylation, AlphaScreen anti-acetyl-lysine; with virally co-expressed GCN5 acetyltransferase; inhibition, % at 15.6 µM; hit rate 0.17% among 350,000; AID 651687;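 active = every replicate shows inhibition of at least 40%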;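 note: 0% = neutral control wells and 100% = positive control wells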
# Statin myotox sup = suppression of simvastatin myotoxicity; hit rate 0.78% among 330,000; C2C12 myotubes + simvastatin, ATP luminescence, 48 h; scaled: DMSO 0, geranylgeraniol control 100; rescue of ATP level, % at 7.49 µM;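 active = mean ATP rescue above about 67%, or every replicate alone reaching that limit, limit read from the data, passing the limit was not always enough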;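 note: myotubes were challenged with 10 µM simvastatin during compound exposure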
# An asterisk follows results filed as active; . = no result shown; ! = a repeat was not active.
SMILES,ERAP1 HTS inh,S100A4 inh HTS,Rtt109 HAT inh,PGC1a acetyl inh,Statin myotox sup
C[C@H]1CN([C@@H](C)CO)C(=O)Cc2cc(NS(=O)(=O)c3ccc(F)cc3)ccc2O[C@@H]1CN(C)S(C)(=O)=O,7.0,-3.1,.,6.1,26.5
C[C@@H]1CN([C@H](C)CO)C(=O)Cc2cc(NC(=O)Nc3ccc(F)cc3)ccc2O[C@@H]1CN(C)S(=O)(=O)c1ccc(F)cc1,-1.2,-4.9,.,7.5,8.5
CCCNC(=O)c1onc(CSc2ccc(Cl)cc2)c1C(=O)NCCC(C)C,-0.7,1.9,8.3,-14.9,75.2*
COCC(=O)N1CCC2(CC1)CN(Cc1ccc3c(c1)OCO3)[C@H](CO)c1c2c2ccc(OC)cc2n1C,1.1,-6.7,.,-1.0,.
O=C(COc1ccc(Cl)cc1)Nc1nnc(S(=O)(=O)N2CCCCCC2)s1,3.5,-2.8,-15.8,-1.3,76.8*
NC1=C(Br)C(=O)c2ncccc2C1=O,10.2,-6.3,-4.8,87.1*,.
C[C@@H]1CN([C@H](C)CO)C(=O)Cc2cc(NC(=O)CCC(F)(F)F)ccc2O[C@H]1CN(C)Cc1ccc(C(=O)O)cc1,-2.3,-11.0,.,3.5,-0.8
C#CCOC(=O)c1ccccc1C(=O)N(CC)CC,-1.5,2.8,-5.0,5.6,103.8*
O=C(NCc1ccc(Cl)cc1)c1ccccc1CCc1ccccc1,.,.,52.0*,-9.8,.
CSc1n[nH]c(NC(=O)c2c(-c3c(Cl)cccc3Cl)noc2C)n1,-1.7,1.7,-2.8,64.7*,-6.9
CCCC(=O)NC(=S)Nc1cccc(C(C)=O)c1,.,.,-2.8,-7.4,114.1*
COC(=O)C[C@@H]1CC[C@H]2[C@H](COc3ccc(NS(=O)(=O)c4ccc(C)cc4)cc3C(=O)N2C)O1,1.0,101.4*,.,-11.6,10.0
CC(/C=C1\SC(=S)N(C(C(=O)O)c2ccccc2)C1=O)=C\c1ccccc1 (stereo not drawn),30.3*,1.4,66.2*,-8.4,.
O=C(/C=C\Nc1ccccn1)c1ccc(Cl)cc1,.,.,62.3*,-6.0,-23.5
C[C@H](CO)N1C[C@H](C)[C@H](CN(C)Cc2ccccc2)Oc2c(NC(=O)CCCCCC(=O)Nc3ccccc3N)cccc2C1=O,1.6,107.9*,.,-6.6,.
CN(Cc1cnc2nc(N)nc(N)c2n1)c1ccc(C(=O)N[C@@H](CCC(=O)O)C(=O)O)cc1,-38.1,-3.3,-12.2,42.6*!,7.5
O=C(NC(=S)NCCN1CCOCC1)c1ccc(Cl)cc1Cl,.,.,15.4,0.2,89.2*
N#CC1=C(S)N(c2ccc(F)cc2)C(c2cccs2)NC1=O (stereo not drawn),.,.,9.2,15.5,6.3
C[C@H](CO)N1C[C@H](C)[C@H](CN(C)Cc2ccc(C(=O)Nc3ccccc3N)cc2)Oc2ccc(NC(=O)Cc3cn(C)c4ccccc34)cc2C1=O,-1.4,-31.3,.,8.2,97.5*
Cc1c(C(=O)Nc2ccc(S(=O)(=O)N(C)C3CCN(C)CC3)cc2)oc2ccccc12,-1.5,-6.3,26.3,-20.7,-14.4
COCc1[nH]nc2c1C(c1sccc1C)C(C#N)=C(N)O2 (stereo not drawn),0.5,-1.9,-1.1,1.0,93.8*
Fc1ccc(CNC(=S)Nc2ccc(Cl)cc2)cc1,-2.2,-7.0,-1.9,.,-13.5
O=C(N[C@H]1C=C[C@@H](CC(=O)N2CCC(Cc3ccccc3)CC2)O[C@@H]1CO)c1cnccn1,-0.1,22.8,.,-12.0,0.3
COc1ccccc1NC(=O)N1CC(=O)N2[C@H](CO)[C@H](c3ccc(C#Cc4ccc(F)cc4)cc3)[C@@H]2C1,0.0,0.8,.,2.3,.
CN(C)C(=O)c1cccc(-c2ccc([C@H]3[C@@H](CO)N4C(=O)CN(C(=O)Cc5ccccc5)C[C@@H]34)cc2)c1,-1.1,39.9,.,6.4,.
SMILES,ERAP1 HTS inh,S100A4 inh HTS,Rtt109 HAT inh,PGC1a acetyl inh,Statin myotox sup
CCC1=C(CC2NCCc3ccccc32)CC2c3cc(OC)c(OC)cc3CCN2C1 (stereo not drawn),-2.5,19.3,9.7,34.0,.
CCC(=O)N(C)C[C@@H]1Oc2cc(-c3ccccc3OC)ccc2S(=O)(=O)N([C@@H](C)CO)C[C@@H]1C,-0.7,3.8,.,-13.0,-78.5
S=C(c1ccc(-c2ccccc2Cl)o1)N1CCOCC1,.,.,9.6,11.0,78.3*
COc1ccc(C(C(=O)NC2CCCC2)N(CCC(C)C)C(=O)CCC(=O)Nc2cc(C)on2)cc1 (stereo not drawn),-1.1,-0.9,25.5,.,-6.0
CCC1(CC)C(=O)NC(=O)NC1=Nc1cccc(OC)c1,.,.,-3.5,-11.7,117.0*
CC1=C(C)/C(=N\OS(=O)(=O)c2ccccc2)C=CC1=O,3.5,-1.3,147.3*,17.8,.
